# Screening data as filed in PubChem.
# HEK293 NFkB inh: inhibitors of the PMA/ionomycin-induced NF-kB reporter in HEK293 cells | actives 0.21% (n = 62,000) | HEK-293 NF-kB luciferase reporter, luminescence | AID 465 | inhibition, % at 3 µM;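 active = inhibition above the mean of all tested compounds plus 3 SD, cut at about 40% in these data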;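 note: 0% = stimulated DMSO wells and 100% = 10 µM reference inhibitor 5653914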
#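 Timing: 1 h pretreatment, 16 h stimulation, 37 °C; system: HEK-293 cells with stable firefly luciferase reporter driven by four HIV NF-kB elements; doses: 3 µM once, 0.30% DMSO; measured by: luciferase luminescence; control set: DMSO and 10 µM reference inhibitor; repeats: single test; reagent: PMA plus ionomycin mix as NF-kB-activating stimulus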
# Jurkat tox 60K: reduces viability or proliferation of Jurkat cells; Jurkat E6.1 viability, ATP luminescence, 48 h; inhibition, % at 4 µM; actives 1.2% (n = 56,000); AID 463;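 active = inhibition above the mean inhibition of all tested compounds plus 3 SD, cut at about 28% in these data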
# D1 allo mod: D1 dopamine receptor (human) allosteric modulation; P21728; HEK293 D1, CRE-luciferase, dopamine EC30 potentiation; actives deviate in either direction; B-score at 10 µM; actives 5.9% (n = 58,000); AID 641;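 active = luminescence count or its row- and column-corrected plate score outside the 99.7% band of the plate's sample wells, on either side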
# Htt clearance: mutant huntingtin protein clearance. actives 0.42% (n = 47,000). inhibition, % at 1.5 µM. HeLa Exon1htt(103Q)mCFP, aggregate imaging; zero = plate's median compound well. AID 853;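 active = inhibition of aggregate fluorescence above about 70%, also judged a hit by eye on the cell image, limit read from the data, passing the limit was not always enough; inconclusive = no rule stated for this call; inactive = not judged a hit on image review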;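 note: cells exposed to compound for three days before fixation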
# M1 agonist: M1 muscarinic receptor agonism. CHO-M1 cells, Fluo-4 calcium fluorescence, agonist mode; stronger effect = higher value. B-score at 10 µM. actives 3% (n = 64,000). AID 626;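 active = fluorescence rise, raw or as B-score row- and column-corrected plate score, outside the 99.7% band of its plate's samples, either direction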
# M1 antagonist: antagonists of rat M1 muscarinic receptor | B-score at 10 µM | P08482 | actives 3.4% (n = 64,000) | AID 628 | CHO-M1 cells, Fluo-4 calcium, ACh EC80 antagonist mode; stronger effect = lower value;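 active = calcium fluorescence response, raw or row-and-column corrected B-score, differing from the plate sample mean either way at a set confidence level, mostly lower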
# Target sequence (P08482 whole entry, looked up): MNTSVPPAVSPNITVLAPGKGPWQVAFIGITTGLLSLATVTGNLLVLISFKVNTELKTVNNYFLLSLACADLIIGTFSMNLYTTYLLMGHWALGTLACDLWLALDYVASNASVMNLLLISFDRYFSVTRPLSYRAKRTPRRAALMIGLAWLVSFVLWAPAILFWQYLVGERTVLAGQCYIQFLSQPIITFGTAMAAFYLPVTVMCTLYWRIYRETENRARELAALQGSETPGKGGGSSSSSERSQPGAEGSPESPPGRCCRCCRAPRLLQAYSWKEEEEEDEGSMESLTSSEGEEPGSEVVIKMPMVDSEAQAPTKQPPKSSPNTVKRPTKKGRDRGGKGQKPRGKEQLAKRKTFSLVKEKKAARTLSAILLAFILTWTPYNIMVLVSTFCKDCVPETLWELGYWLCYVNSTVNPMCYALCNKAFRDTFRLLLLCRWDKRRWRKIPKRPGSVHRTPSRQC
# M1 antag conf: confirmation of rat M1 muscarinic receptor antagonists | CHO-M1 cells, Fluo-4 calcium, ACh EC80 antagonism; stronger effect = lower value | actives 43% (n = 1,700) | AID 677 | calcium response (max-min fluorescence) at 10 µM | shares compounds with M1 antagonist;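 active = calcium response below the same-plate mean of wells given acetylcholine alone at its 80%-effect dose, minus 3 SD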;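 note: raw fluorescence intensity difference in arbitrary instrument units and not normalized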
# mGluR4 antag: selectivity test for M1 antagonists: human mGluR4 receptor; shares compounds with M1 antagonist; CHO-mGluR4 calcium flux, Fluo-4 fluorescence, glutamate EC80; stronger effect = lower value; fluorescence response (max-min) at 10 µM; actives 0.9% (n = 1,700); AID 678;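 active = fluorescence response below the plate's average for near-maximal glutamate wells, less 3 SD of those wells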;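 note: raw unnormalized fluorescence span taken in the window right after glutamate addition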
# * hit, by the source's call; ? = inconclusive; . = no result shown. In the library only some 9.5% were active in any assay of this set; here they are far more common.
SMILES,HEK293 NFkB inh,Jurkat tox 60K,D1 allo mod,Htt clearance,M1 agonist,M1 antagonist,M1 antag conf,mGluR4 antag
CC1(C)CC(=O)C(C=NCCN2CCN(CCc3ccccc3)CC2)=C(O)C1,.,.,.,.,0.016,-0.55,.,.
COc1ccc(-c2nn(C)c(=O)c3ccccc23)cc1CNS(C)(=O)=O,10,-3,1.7,.,0.17,-0.23,.,.
Cn1c(=O)c2c(nc(N3CCOCC3)n2CCSc2nc3ccccc3s2)n(C)c1=O,12,4,.,.,-0.29,-0.25,.,.
CC1CCCN(c2nc3c(c(=O)[nH]c(=O)n3C)n2CCSc2ncccn2)C1 (stereo unspecified),18,10,.,.,0.15,0.3,.,.
O=C(CCC(=O)N1CCc2ccccc21)N1CCc2ccccc21,12,12,0.67,-63,-0.19,-0.52,.,.
Cc1cc(C)c2c(=O)[nH]c(SCC(=O)Nc3ccccc3)nc2n1,13,3,1.3,.,-0.41,-0.062,.,.
CCn1c(CNc2ccccc2Cl)nnc1SCC(=O)NCc1ccccc1,6,4,-0.051,.,0.34,-3*,465*,239
N=c1sccn1CC(=O)Nc1cccc(Oc2ccccc2)c1,14,7,-0.97,-8,0.88,-2.4*,381*,238
Cc1ccc(NCc2nnc(SCC(N)=O)n2CCc2ccccc2)cc1,14,-2,.,.,.,.,.,.
CCc1ccc(NC(=O)Nc2cccs2)cc1,-34,1,-0.25,.,-0.46,-2.3*,569,215
COc1ccc(C2C=C(c3ccccc3)Nc3nnnn32)cc1 (stereo unspecified),-1,4,0.68,.,-0.87,0.018,.,.
COc1cccc(C(=O)N(CN2CCCC2=O)c2cc(C)on2)c1,1,0,.,6,-0.43,-3.4*,545,190
COC(=O)c1ccccc1NC(=O)CSc1nccn1C,-1,.,0.19,.,-2.6,0.19,.,.
COc1ccccc1N1CCN(CCc2n[nH]c(=S)n2-c2ccccc2)CC1,13,2,-1.6,.,-0.37,0.36,.,.
C=C(C)C(C)(C#CCN1CCCC1)OC(C)=O (stereo unspecified),4,-4,-0.67,.,-1.3,-1.5*,526*,182
CCOC(=O)Nc1ccc2c(c1)N(C(=O)N1CCN(C)CC1)c1ccccc1S2,19,1,0.0077,21,0.041,-15*,14*,268
O=C(CSCc1ccccc1)N1CCN(Cc2ccc3c(c2)OCO3)CC1,1,2,-0.65,56,0.95,-0.64,.,.
Cn1nnnc1SCC(=O)N1c2ccccc2Sc2ccc(Cl)cc21,-3,2,.,.,0.0043,-2.7*,446*,231
O=C(NCc1ccccc1)c1ccc(=O)[nH]n1,.,.,.,.,0.027,1.5,.,.
Cc1nn(Cc2ccccc2Cl)c2sc(C(=O)NCCCn3ccnc3)cc12,8,3,-0.054,.,-1.3,-7.9*,287*,186
CCOC(=O)CC(Nc1nc(N2CCOCC2)nc(N2CCOCC2)n1)c1ccccc1Cl (stereo unspecified),24,4,1.4,-4,-0.05,-12*,366*,242
CC(C)Cc1nnc(NS(=O)(=O)c2ccc(Cl)cc2)s1,8,2,-0.88,-8,0.65,0.014,.,.
O=C1c2ccccc2CN1CCNS(=O)(=O)c1ccc(Cl)cc1,1,-4,0.23,.,-0.063,-1.8*,674,261
CCOC(=O)C1=C(C)OC(N)=C(C#N)C1c1cc2c(cc1Br)OCO2 (stereo unspecified),24,-1,-0.38,.,-0.73,-1.9*,417*,208
CC1(C)CC(=O)c2c(nn(-c3ccccc3)c2N)C1,8,-1,0.035,5,0.34,-2.4*,517,241
SMILES,HEK293 NFkB inh,Jurkat tox 60K,D1 allo mod,Htt clearance,M1 agonist,M1 antagonist,M1 antag conf,mGluR4 antag
COc1cccc(C2=CC(c3ccccc3)n3nnnc3N2)c1 (stereo unspecified),.,.,.,25,-0.52,0.005,.,.
CCOC(=O)C1CCN(C(=O)CN(c2ccc3c(c2)OCCO3)S(C)(=O)=O)CC1,.,.,.,-2,.,.,.,.
CCOC(=O)c1nnc2c(Br)c(-c3ccccc3)nn2c1C,.,.,.,-3,.,.,.,.
COc1ccccc1C1/C(=C(/O)c2ccccc2)C(=O)C(=O)N1CC(C)O (stereo unspecified),5,2,.,19,0.47,0.029,.,.
CCOC(=O)c1cnc(Nc2nc3ccccc3o2)nc1CN1CCN(C)CC1,.,.,.,-1,.,.,.,.
Cc1cccc(OCC(=O)Nc2ccc3c(c2)OCCO3)c1,13,7,-1.5,.,0.28,-5*,653,247
Cn1c(CCN2CCCCC2)nc2cc(NS(=O)(=O)c3ccccc3)ccc21,18,4,-0.42,13,0.085,-5.2*,448*,239
COc1cc(S(=O)(=O)N2CCC(c3nc4ccccc4s3)CC2)ccc1S(=O)(=O)NC1CCCC1,.,.,.,-67,.,.,.,.
Cc1cccc(Cn2c(SCCN3CCOCC3)nc3c2c(=O)n(C)c(=O)n3C)c1,6,7,1.5,.,0.16,-0.25,.,.
CCOC(=O)C1CCN(C(=O)c2cc3cc4cc(OC)ccc4nc3o2)CC1,-14,-4,-0.78,53,5.1,-3.2*,432*,196
COc1cccc(CN2C(=O)CCC2(C)C(=O)NC2CCCCC2)c1 (stereo unspecified),10,3,0.4,.,-0.49,-3.5*,582,229
Cc1cc(Br)c(S(=O)(=O)n2nnc3ccccc32)cc1C,4,-8,.,1,-0.24,-12*,674,228
COCCCn1c(=N)c(C(=O)NCc2ccc3c(c2)OCO3)cc2c(=O)n3cccc(C)c3nc21,18,-2,-0.39,.,0.61,-7.1*,90*,204
O=C(Nc1ccc(N2CCOCC2)cc1)c1cc2ccccc2o1,-20,5,-0.45,.,-0.88,-0.41,.,.
COC(=O)c1ccc(CSc2nc(C)nc3c2c(=O)n(C)c(=O)n3C)o1,6,-5,2.8,.,-0.098,-2*,500*,242
CN(C)c1ccc(C(=S)NCc2ccco2)cc1,-18,1,-2.2,54,-0.64,0.65,.,.
O=C(Cn1ncc2ccccc21)N1CCc2ccccc21,5,-7,0.63,.,0.057,-2.3*,693,252
COc1cccc(CNC(=O)C2CCCN(c3nc4ccccc4o3)C2)c1 (stereo unspecified),-2,-6,-0.6,-19,-0.093,-1.9*,643,229
CCOc1ccccc1NC1c2ccccc2C(=O)N1Cc1ccco1 (stereo unspecified),7,6,.,38,0.3,-0.86*,531,247
